The structures appear in SMILES notation. Active and inactive are the calls of the source. The calls are words filed in the database; no cut-off is given here.

Drawing on ChEMBL document CHEMBL3785059, “LC-MS-Guided Isolation of Penicilfuranone A: A New Antifibrotic Furancarboxylic Acid from the Plant Endophytic Fungus Penicillium sp. sh18” (J Nat Prod, 2016), this text covers inhibition and Activity for two compounds.

Data set [1] has as its target T1, Mothers against decapentaplegic homolog 2/homolog 3 (Rattus norvegicus) (UniProt O70436+P84025). Kind of data set: Inhibition of TGF-beta1-induced Smad2/3 phosphorylation in rat HSC-T6 cells at 10 uM after 1 hr by Western blot analysis. The class given is cell-based. In a few lines:
(§1)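 HSC-T6 (rat; RPMI 1640) or LX-2 (human; DMEM) cells with 10% FBS, passages 18-25, were grown to 70% confluence and serum-starved 24 h. They were preincubated 2 h with test agent or DMSO, then exposed to TGF-β1 at a final 10 ng/mL for 1 h. Blots of 30 μg lysate were probed for phospho-Smad2/3 and Smad7, then reprobed for total Smad2/3 and β-actin.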
Background: In western blotting, separated proteins are transferred to a membrane and probed.

Data set [2] deals with T2, Mothers against decapentaplegic homolog 2/homolog 3 (Homo sapiens) (UniProt P84022+Q15796). Kind of data set: Inhibition of TGF-beta1-induced Smad2/3 phosphorylation in human LX2 cells at 10 uM after 1 hr by Western blot analysis. The class given is cell-based. In a few lines:
as §1

Data set [3] has as its system HSC-T6. Put plainly: Inhibition of TGF-beta1-induced decrease of Smad7 expression in rat HSC-T6 cells at 10 uM after 1 hr by Western blot analysis. The class given is functional, cell-based. In a few lines: as §1
Data set [4] has as its system LX2. Put plainly: Inhibition of TGF-beta1-induced decrease of Smad7 expression in human LX2 cells at 10 uM after 1 hr by Western blot analysis. The class given is functional, cell-based. In a few lines: as §1
The test system of data set [5] is HSC-T6. Kind of data set: Effect on Smad2/3 expression in rat HSC-T6 cells at 10 uM after 1 hr by Western blot analysis. The class given is functional, cell-based. In a few lines:
as §1

The subject of data set [6] is LX2. Kind of data set: Effect on Smad2/3 expression in human LX2 cells at 10 uM after 1 hr by Western blot analysis. The class given is functional, cell-based. In a few lines: as §1
In data set [7] the test system is HSC-T6. Kind of data set: Inhibition of TGF-beta-induced vimentin expression in rat HSC-T6 cells at 10 uM after 48 hrs by Western blot analysis. The class given is functional, cell-based. In a few lines:
(§2)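 Rat HSC-T6 (RPMI 1640) or human LX-2 (DMEM) cells, passages 18-25, at 70% confluence were serum-deprived for 24 h. After 2 h pretreatment with agent or DMSO vehicle, TGF-β1 was added without washing at a final 10 ng/mL for 48 h. Whole-cell lysates (30 μg) were blotted for vimentin, with β-actin as the loading control.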

The subject of data set [8] is LX2. Kind of data set: Inhibition of TGF-beta-induced vimentin expression in human LX2 cells at 10 uM after 48 hrs by Western blot analysis. The class given is functional, cell-based. In a few lines:
as §2

The test system of data set [9] is HSC-T6. Kind of data set: Inhibition of TGF-beta-induced CTGF expression in rat HSC-T6 cells after 48 hrs by Western blot analysis. The class given is functional, cell-based.
Data set [10] relates to LX2. Put plainly: Inhibition of TGF-beta-induced CTGF expression in human LX2 cells after 48 hrs by Western blot analysis. The class given is functional, cell-based.
Data set [11] concerns the target T1, Mothers against decapentaplegic homolog 2/homolog 3 (Rattus norvegicus). Kind of data set: Inhibition of TGF-beta1-induced Smad2/3 phosphorylation in rat HSC-T6 cells after 1 hr by Western blot analysis. The class given is cell-based. Summed up:
(§3)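 Serum-starved cells (24 h, no FBS) preincubated 2 h with compound at 1, 2 or 4 μM, DMSO or 10 μM SB431542. Then exposed to TGF-β1 at 10 ng/mL final for 1 h. Lysates (30 μg) immunoblotted for phospho-Smad2/3 and Smad7; membranes reprobed for total Smad2/3 and β-actin for loading.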

Data set [12] deals with T2, Mothers against decapentaplegic homolog 2/homolog 3 (Homo sapiens). Put plainly: Inhibition of TGF-beta1-induced Smad2/3 phosphorylation in human LX-2 cells after 1 hr by Western blot analysis. The class given is cell-based. Summed up: as §3
Data set [13] deals with HSC-T6. Put plainly: Inhibition of TGF-beta1-induced decrease of Smad7 expression in rat HSC-T6 cells after 1 hr by Western blot analysis. The class given is functional, cell-based. Summed up:
as §3

For data set [14], the system named is LX2. Put plainly: Inhibition of TGF-beta1-induced decrease of Smad7 expression in human LX2 cells after 1 hr by Western blot analysis. The class given is functional, cell-based. Summed up: as §3
In data set [15] the test system is HSC-T6. Kind of data set: Effect on Smad2/3 expression in rat HSC-T6 cells at 1 to 4 uM after 1 hr by Western blot analysis. The class given is functional, cell-based. In a few lines:
as §3

In data set [16] the test system is LX2. Put plainly: Effect on Smad2/3 expression in human LX2 cells at 1 to 4 uM after 1 hr by Western blot analysis. The class given is functional, cell-based. In a few lines: as §3
Data set [17] relates to HSC-T6. Put plainly: Inhibition of TGF-beta-induced alpha-SMA expression in rat HSC-T6 cells at 1 to 4 uM after 48 hrs by Western blot analysis. The class given is functional, cell-based. In a few lines:
(§4)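 Cells at 70% confluence serum-starved 24 h (passages 18–25). Preincubated 2 h with compound (1, 2 or 4 μM), DMSO vehicle or 10 μM SB431542, then 10 ng/mL human recombinant TGF-β1 added without wash for 48 h. Whole-cell lysates (30 μg protein) run on SDS-PAGE and immunoblotted with β-actin as loading control.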

Data set [18] deals with LX2. Put plainly: Inhibition of TGF-beta-induced alpha-SMA expression in human LX2 cells at 1 to 4 uM after 48 hrs by Western blot analysis. The class given is functional, cell-based. In a few lines:
as §4

Data set [19] has as its system HSC-T6. Kind of data set: Inhibition of TGF-beta-induced type-1 collagen expression in rat HSC-T6 cells after 48 hrs by Western blot analysis. The class given is functional, cell-based. In a few lines: as §4
The nature of data set [20]: Cytotoxicity against human L02 cells at up to 4 uM after 48 hrs by MTT assay. The class given is cell-based. The settings on record: l02, 48 h. In a few lines: (§5)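 MTT (5 mg/mL stock) added for 4 h at 37 °C. Formazan dissolved in DMSO, OD read at 570 nm. Viability given as % of control; mean ± SEM of three independent experiments.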
A short description of data set [21]: Cytotoxicity against rat HSC-T6 cells at up to 4 uM after 48 hrs by MTT assay. The class given is cell-based. To be noted: hsc-t6, 48 h. In a few lines:
as §5
(In general: Tetrazolium dyes change colour on reduction, which living cells bring about.)

The nature of data set [22]: Cytotoxicity against human LX2 cells at up to 4 uM after 48 hrs by MTT assay. The settings on record: lx2, 48 h. The class given is cell-based. In a few lines:
as §5

Data set [23] concerns HSC-T6. Put plainly: Inhibition of TGF-beta-induced vimentin expression in rat HSC-T6 cells at 1 to 4 uM after 48 hrs by Western blot analysis. The class given is functional, cell-based. Summed up:
as §4

In data set [24] the test system is LX2. Kind of data set: Inhibition of TGF-beta-induced vimentin expression in human LX2 cells at 1 to 4 uM after 48 hrs by Western blot analysis. The class given is functional, cell-based. Summed up: as §4
The subject of data set [25] is LX2. Kind of data set: Inhibition of TGF-beta-induced type-1 collagen expression in human LX2 cells after 48 hrs by Western blot analysis. The class given is functional, cell-based. Summed up: as §4

T1 sequence (O70436 whole entry, looked up): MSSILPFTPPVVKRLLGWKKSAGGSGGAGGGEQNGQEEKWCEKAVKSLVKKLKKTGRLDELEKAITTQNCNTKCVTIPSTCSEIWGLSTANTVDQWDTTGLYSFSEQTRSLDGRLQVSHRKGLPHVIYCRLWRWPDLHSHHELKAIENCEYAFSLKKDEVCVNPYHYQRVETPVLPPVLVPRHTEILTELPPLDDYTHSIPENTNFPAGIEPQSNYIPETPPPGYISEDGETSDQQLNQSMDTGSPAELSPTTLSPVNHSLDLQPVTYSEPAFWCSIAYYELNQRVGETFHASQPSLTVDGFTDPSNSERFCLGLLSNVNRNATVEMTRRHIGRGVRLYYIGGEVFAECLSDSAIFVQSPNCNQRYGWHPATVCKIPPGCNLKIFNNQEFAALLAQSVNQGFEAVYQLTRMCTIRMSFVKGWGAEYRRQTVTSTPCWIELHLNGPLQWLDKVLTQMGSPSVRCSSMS
T1 sequence (P84025 whole entry, looked up): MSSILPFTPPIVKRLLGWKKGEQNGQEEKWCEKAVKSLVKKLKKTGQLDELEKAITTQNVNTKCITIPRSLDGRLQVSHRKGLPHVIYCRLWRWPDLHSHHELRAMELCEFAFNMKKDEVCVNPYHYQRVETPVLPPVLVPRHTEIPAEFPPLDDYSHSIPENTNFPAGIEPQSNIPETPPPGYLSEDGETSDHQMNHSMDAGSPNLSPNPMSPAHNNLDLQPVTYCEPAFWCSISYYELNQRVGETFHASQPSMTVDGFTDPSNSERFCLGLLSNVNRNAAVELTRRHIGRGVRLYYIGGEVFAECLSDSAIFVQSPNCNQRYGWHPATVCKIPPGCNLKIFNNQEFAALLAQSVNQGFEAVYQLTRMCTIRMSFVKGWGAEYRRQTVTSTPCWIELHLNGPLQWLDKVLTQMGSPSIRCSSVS
T2 sequence (P84022 whole entry, looked up): as the sequence (P84025 whole entry, looked up) above
T2 sequence (Q15796 whole entry, looked up): as the sequence (O70436 whole entry, looked up) above, with A90P, V93I, S154N counted along it

On to `NC(=O)c1ccc(-c2nc(-c3ccccn3)c(-c3ccc4c(c3)OCO4)[nH]2)cc1`, for which the inhibition entry (in data set [1]; in data set [2]; with HSC-T6 [3]; in the data set with LX2 [4]) was “Dose-dependent effect” in each case. Also, the outcome in the data set on HSC-T6 [5] and in the data set with LX2 [6] was inactive. Moreover, the inhibition result in the data set on HSC-T6 [7] and in the data set with LX2 [8] was “Active” each time.

With `CC/C=C/C=C/[C@@]1(C)OC([C@H]2[C@@H](C)C(=O)c3cc(OC)c(O)c(O)c3[C@@]2(C)O)=C(C(=O)OC)C1=O`, the inhibition result (in the data set on HSC-T6 [9]; in the data set with LX2 [10]; in [11]; in data set [12]; in the data set with HSC-T6 [13]; in the data set on LX2 [14]) was “Dose-dependent effect” throughout. In addition, the inhibition entry in the data set with HSC-T6 [19] and in the data set on LX2 [25] was “Dose-dependent effect” in each case. Moreover, the result with HSC-T6 [15] and with LX2 [16] was inactive. Further, the inhibition result with HSC-T6 [17], in the data set on LX2 [18], in the data set with HSC-T6 [23] and in the data set on LX2 [24] was “Active” each time. Moreover, the Activity result in [20], in [21] and in data set [22] was “Non-toxic” in each case.
